This is an account of results in ChEMBL document CHEMBL1833943, “Synthesis and structure-activity relationships of varied ether linker analogues of the antitubercular drug (6S)-2-nitro-6-{[4-(trifluoromethoxy)benzyl]oxy}-6,7-dihydro-5h-imidazo[2,1-b][1,3]oxazine (PA-824)” (J Med Chem, 2011).

Converted amounts (≈) assume the structure as drawn. Where only a bound is given, the exact number is not on record here.

A short description of data set [1]: Metabolic stability in human liver microsomes at 1 uM measured as compound remaining after 1 hr by LC/MS/MS analysis. The class given is ADME, Microsome. The following applies: read-out: Stability.
Data set [2] is described as follows: Aqueous solubility of the compound in water at pH 7 by HPLC analysis. The class given is physicochemical. In outline:
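Solubility measured in water at pH 7 and 20 °C, quantified by HPLC.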

Data set [3] in a line: Stability of the compound in antimycobacterial activity assay condition assessed as parent compound level. The data set is classed as ADME.
A short description of data set [4]: AUC (0 to infinity) in lung of CD1 mouse at 40 mg/kg, po. The data set is classed as ADME, organism-based. The arrangement: time infinity, dose 40 mg/kg, route oral. In outline:
(§1)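 Mice given a single oral dose of 40 mg/kg; drug levels followed over time in plasma and lung tissue to derive half-life, Cmax and AUC for each matrix.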

In data set [5] the test system is Mycobacterium tuberculosis. The experiment in a line: Antituberculosis activity against Mycobacterium tuberculosis H37Rv under aerobic conditions by microplate alamar blue assay. The class given is functional.
Data set [6] has as its system Mycobacterium tuberculosis. The experiment in a line: Antituberculosis activity against Mycobacterium tuberculosis H37Rv infected in BALB/c mouse acute infection model assessed as fold reduction in bacterial CFU in lungs at 100 mg/kg, po administered for 5 days a week for 3 weeks beginning on day 11 postinfection relative to PA-824. The data set is classed as functional. In short, it runs like this:
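Mice with acute M. tb infection dosed orally at 100 mg/kg daily, 5 days each week, standard 3 week assay. Lung CFUs counted. Value is the fold CFU decrease for the compound divided by the fold CFU decrease for the internal reference standard run in the same experiment.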

Data set [7] in a line: Half life in the lung of CD1 mouse at 40 mg/kg, po. The data set is classed as ADME, organism-based. The arrangement: dose 40 mg/kg, route oral. In short, it runs like this: as §1
Data set [8] is described as follows: AUC (0 to infinity) in plasma of CD1 mouse at 40 mg/kg, po. The class given is ADME, organism-based. Also noted: time infinity, dose 40 mg/kg, route oral. In short, it runs like this:
as §1

Data set [9] in a line: Half life in plasma of CD1 mouse at 40 mg/kg, po. The class given is ADME, organism-based. Also noted: dose 40 mg/kg, route oral.
In data set [10] the test system is Mycobacterium tuberculosis. In words: Antituberculosis activity against Mycobacterium tuberculosis H37Rv under anaerobic conditions by fluorescence based low-oxygen-recovery assay. The data set is classed as functional.
Data set [11] is described as follows: Cmax in lung of CD1 mouse at 40 mg/kg, po. The data set is classed as ADME, organism-based. Also noted: dose 40 mg/kg, route oral. In short, it runs like this: as §1
A short description of data set [12]: Metabolic stability in CD1 mouse liver microsomes at 1 uM measured as compound remaining after 1 hr by LC/MS/MS analysis. The data set is classed as ADME, Microsome. Particulars: read-out: Stability. (Liver microsomes are vesicles of endoplasmic reticulum, rich in cytochrome P450 enzymes.)
The nature of data set [13]: Ratio of AUC (0 to infinity) in lung of CD1 mouse to AUC (0 to infinity) in plasma of CD1 mouse at 40 mg/kg, po. The class given is ADME, organism-based. The arrangement: dose 40 mg/kg, route oral. Particulars: read-out: Ratio AUC.
A short description of data set [14]: Cmax in plasma of CD1 mouse at 40 mg/kg, po. Also noted: dose 40 mg/kg, route oral. The class given is ADME, organism-based. In short, it runs like this:
as §1

The test system of data set [15] is Mycobacterium tuberculosis. In words: Antituberculosis activity against Mycobacterium tuberculosis H37Rv infected in BALB/c mouse chronic infection model assessed as fold reduction in bacterial CFU in lungs at 100 mg/kg, po administered for 5 days a week for 3 weeks beginning on day 70 postinfection relative to OPC-67683. The data set is classed as functional. In short, it runs like this:
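Chronic M. tb infection model with dosing starting ~70 days post infection, once bacteria are in a plateau phase of growth. Oral 100 mg/kg daily, 5 days/week, 3 weeks. Lung CFUs counted. Value is the fold CFU reduction for the compound relative to the fold reduction for the reference agent.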

A short description of data set [16]: Aqueous solubility of the compound in 0.1 M hydrochloric acid at pH 1 by HPLC analysis. The data set is classed as physicochemical.
Data set [17] in a line: Metabolic stability in human liver microsomes at 1 uM measured as compound remaining after 45 mins by LC/MS/MS analysis. The class given is ADME, Microsome. Particulars: read-out: Stability.
The next data set relates to Mus musculus. The experiment in a line: Toxicity in Mycobacterium tuberculosis H37Rv infected BALB/c mouse at 100 mg/kg, po administered for 5 days a week for 3 weeks beginning on day 11 postinfection. The class given is organism-based. The arrangement: dose 100 mg/kg, route oral. Particulars: in vivo.

Consider `O=[N+]([O-])c1cn2c(n1)OC[C@@H](OCCCC#Cc1ccc(OC(F)(F)F)cc1)C2`, for which the remaining at 1 h, 1 µM was 69% in [1] and 24% in data set [12]. Also, the concentration in solution in data set [2] (solubility) was 0.09 µg/mL (≈ 0.219 µM). Further, the Stability in data set [3] is below 50%. The total exposure AUC(0-inf) (in general, total exposure, with the tail of the curve extrapolated) was 7570 ng·h/mL in data set [4] and 12600 ng·h/mL in data set [8]. The MIC (as a rule, the lowest concentration found to suppress growth) in data set [5] came out at 0.05 µM (≈ 0.0206 µg/mL); in data set [10] it was 1.9 µM (≈ 0.782 µg/mL). The “fold change (FC)” value in [6] is listed as 4.9. The half-life (commonly the time needed for the level to fall by half in the phase considered) is 84 min in [7] and 96 min in data set [9]. Also, the Cmax (in general, the maximum level reached in the sampled fluid or tissue) in [11] amounted to 2720 ng/mL; in data set [14] it was 2540 ng/mL. The Kp in [13] was determined as 0.6.
With `O=[N+]([O-])c1cn2c(n1)OC[C@@H](OCCCc1ccc(-c3ccc(OC(F)(F)F)cc3)cc1)C2`, the remaining at 1 h, 1 µM in [1] is 88%; in [12] it was 91%. For the same compound, in data set [2], the solubility (usually the dissolved amount per volume that the medium holds) was 1.7 µg/mL (≈ 3.67 µM). The AUC(0-inf) was determined as 29500 ng·h/mL in data set [4] and 13300 ng·h/mL in [8]. Besides, the MIC in [5] worked out at 0.15 µM (≈ 0.0695 µg/mL); in [10], 3.8 µM (≈ 1.76 µg/mL). Besides, the results for the “fold change (FC)” value in data set [6] and in data set [15] were 1.5 and 0.025, respectively. In [9], this compound showed a half-life of 264 min. Further, the results for the Cmax in [11] and in [14] were 10100 ng/mL and 990 ng/mL, respectively. In addition, in [13], the Kp stood at 2.2.
In turn, `O=[N+]([O-])c1cn2c(n1)OC[C@@H](OCCOc1ccc(-c3ccc(OC(F)(F)F)cc3)cn1)C2` displayed a solubility in [2] of 0.79 µg/mL (≈ 1.69 µM). In addition, in data set [3], the Stability is below 50%. Further, the minimum inhibitory concentration (MIC) in [5] was 0.04 µM (≈ 0.0187 µg/mL); in [10], 2.5 µM (≈ 1.17 µg/mL).
In the case of `O=[N+]([O-])c1cn2c(n1)OC[C@@H](OCC#Cc1ccc(-c3ccc(OC(F)(F)F)cc3)cc1)C2`, the remaining at 1 h, 1 µM in data set [1] was 93%; in [12], 85%. The compound also showed a solubility in [2] of 0.07 µg/mL (≈ 0.152 µM). Further, the area under the curve AUC(0-inf) in data set [4] worked out at 13600 ng·h/mL; in data set [8], 10000 ng·h/mL. Besides, the results for the “fold change (FC)” value in [6] and in [15] were 89 and 1.6, respectively. Also, the half-life in data set [7] is 738 min; in data set [9], 450 min. Moreover, the Cmax in [11] came out at 760 ng/mL; in data set [14], 570 ng/mL. Besides, in data set [13], the Kp was 1.4.
Consider `O=[N+]([O-])c1cn2c(n1)OC[C@@H](OCC#Cc1cccc(-c3ccc(OC(F)(F)F)cc3)c1)C2`, for which the remaining at 1 h, 1 µM in [1] came to 94%; in data set [12], 89%. In data set [2], this compound returned a solubility of 0.27 µg/mL (≈ 0.588 µM). In addition, the values for the total exposure AUC(0-inf) in data set [4] and in [8] were 257000 ng·h/mL and 35800 ng·h/mL, respectively. The MIC in data set [5] came out at 0.11 µM (≈ 0.0505 µg/mL); in data set [10] it was 1.3 µM (≈ 0.597 µg/mL). Also, in data set [6], the “fold change (FC)” value was 6.4. Moreover, the values for the half-life in data set [7] and in [9] were 846 min and 882 min, respectively. The highest concentration (Cmax) in [11] worked out at 12900 ng/mL; in data set [14], 1660 ng/mL. The Kp in [13] was found to be 7.2.
For the compound `O=[N+]([O-])c1cn2c(n1)OC[C@@H](OCC#Cc1ccc(-c3ccc(OC(F)(F)F)cc3)nc1)C2`, the remaining at 1 h, 1 µM in [1] was 93%; in [12], 90%. Further, the solubility in data set [2] came to 0.72 µg/mL (≈ 1.56 µM); in [16], 4 µg/mL (≈ 8.69 µM). Besides, the MIC amounted to 0.09 µM (≈ 0.0414 µg/mL) in data set [5] and 0.52 µM (≈ 0.239 µg/mL) in data set [10]. Also, the “fold change (FC)” value in data set [6] came to 1.
Consider `C[C@@H](O[C@@H]1COc2nc([N+](=O)[O-])cn2C1)c1ccc(OC(F)(F)F)cc1`, for which, in data set [17], the remaining at 0.75 h, 1 µM was found to be 60%.
The same measure, in the same setting: to `C[C@H](O[C@@H]1COc2nc([N+](=O)[O-])cn2C1)c1ccc(OC(F)(F)F)cc1` belongs 73%.
Take `CC(O[C@@H]1COc2nc([N+](=O)[O-])cn2C1)c1ccc(-c2ccc(OC(F)(F)F)cc2)cc1` (stereo partly specified): the remaining at 1 h, 1 µM was found to be 100% in data set [1] and 92% in data set [12]. Also, the Activity result in the data set on Mus musculus is “Toxic”. This compound also came in with a solubility in data set [2] of 0.84 µg/mL (≈ 1.87 µM). In addition, the minimal inhibitory concentration (MIC) amounted to 0.19 µM (≈ 0.0854 µg/mL) in [5] and 1.5 µM (≈ 0.674 µg/mL) in [10].
With `O=[N+]([O-])c1cn2c(n1)OC[C@@H](Oc1ccc(-c3ccc(OC(F)(F)F)cc3)cc1)C2`, the solubility in [2] was determined as 0.33 µg/mL (≈ 0.783 µM). Moreover, the AUC(0-inf) in data set [4] came to 347000 ng·h/mL; in data set [8], 102000 ng·h/mL. Further, the minimum inhibitory concentration (MIC) came out at 0.09 µM (≈ 0.0379 µg/mL) in data set [5] and 1.1 µM (≈ 0.463 µg/mL) in data set [10]. The “fold change (FC)” value in [6] amounted to 8.1. Besides, the values for the half-life in data set [7] and in [9] were 918 min and 2270 min, respectively. In addition, the maximum concentration (Cmax) came to 15800 ng/mL in data set [11] and 1860 ng/mL in data set [14]. Moreover, in [13], the Kp turned out to be 3.4.
In [7], `O=[N+]([O-])c1cn2c(n1)OC[C@@H](OCc1ccc(-c3ccc(OC(F)(F)F)cc3)cc1)C2` had a half-life of 768 min. Moreover, the “fold change (FC)” value in [15] came to 0.86.
`O=[N+]([O-])c1cn2c(n1)OC[C@@H](OCc1ccc(OC(F)(F)F)cc1)C2` [PRETOMANID]: the remaining at 0.75 h, 1 µM in data set [17] came out at 93%. Moreover, in [15], the “fold change (FC)” value is 0.14.
